Sampled rows, rich in hits. Any-hit rate of the full collection: about 4.6%.
TAAR1 antag: antagonists of human TAAR1 | Q96RJ0 | CHO RD-HGA16 TAAR1, Fluo-8 calcium fluorescence, antagonist | inhibition, % at 3 µM | actives 1.5% (n = 360,000) | AID 624466;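 active = inhibition above a per-plate cutoff, the mean inhibition of test compounds on that plate plus 3 SD, cut at about 49% in these data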;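 also: 0% = DMSO plus EC80 beta-PEA response and 100% = DMSO alone without agonist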
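Test system – hTAAR1-expressing CHO RD-HGA16 cells, Gα16-coupled · Reagent – β-PEA at EC80 concentration, post-compound challenge · Compound dosing – 3 µM, single point · Timing – 140 s kinetic read after compound, 140 s after agonist · Detection – Fluo-8 intracellular calcium dye fluorescence, real-time kinetic reads · Control set – DMSO and EC80 PEA controls · Repeats – n of 1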
OX1R antag-1: antagonists of human orexin 1 receptor; O43613; CHO/OX1R cells, Fluo-8 calcium fluorescence, orexin A; inhibition, % at 5 µM; actives 0.43% (n = 330,000);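 active = inhibition above its plate's threshold, mean inhibition of all tested compounds on the plate plus 3 SD, cut at about 37% in these data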;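 also: 0% = orexin A challenge wells and 100% = SB-334867-A antagonist wells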
Target sequence (O43613 whole entry, looked up): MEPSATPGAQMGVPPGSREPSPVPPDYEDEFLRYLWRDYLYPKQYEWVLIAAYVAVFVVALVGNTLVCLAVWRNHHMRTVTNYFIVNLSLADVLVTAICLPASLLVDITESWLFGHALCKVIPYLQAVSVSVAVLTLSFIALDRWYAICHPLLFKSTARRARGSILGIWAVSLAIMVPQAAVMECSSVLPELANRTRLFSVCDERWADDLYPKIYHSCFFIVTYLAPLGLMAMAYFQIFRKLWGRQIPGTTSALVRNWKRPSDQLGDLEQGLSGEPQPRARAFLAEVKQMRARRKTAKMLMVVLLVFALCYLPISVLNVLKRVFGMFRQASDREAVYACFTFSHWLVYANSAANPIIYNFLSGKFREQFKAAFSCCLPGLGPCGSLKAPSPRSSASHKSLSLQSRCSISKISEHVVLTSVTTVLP
GPR7 antag: antagonists of human GPR7 (neuropeptides B/W receptor 1). P48145. GPR7-expressing cells, fluorescence antagonist assay. inhibition, % at 4.4 µM. actives 1.1% (n = 290,000). AID 1861; in the data active = inhibition above about 16%, passing the limit was not always enough;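 also: cells stimulated with the agonist NPW; 0% = agonist with vehicle and 100% = vehicle without agonist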
Target sequence (P48145 whole entry, looked up): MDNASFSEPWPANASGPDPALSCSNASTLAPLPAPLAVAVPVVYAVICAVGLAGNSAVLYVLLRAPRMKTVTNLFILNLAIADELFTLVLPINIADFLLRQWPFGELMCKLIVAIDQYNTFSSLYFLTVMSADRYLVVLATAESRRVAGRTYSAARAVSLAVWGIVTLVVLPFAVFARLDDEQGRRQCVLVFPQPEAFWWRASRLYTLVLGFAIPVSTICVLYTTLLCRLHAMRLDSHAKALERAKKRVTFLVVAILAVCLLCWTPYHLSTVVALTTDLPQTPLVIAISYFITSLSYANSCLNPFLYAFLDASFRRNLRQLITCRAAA
OX1R antag-2: OX1R (human) antagonism. O43613. OX1R-expressing cells, FRET antagonist read-out. inhibition, % at 6.6 µM. actives 1.8% (n = 330,000). AID 485270; in the data active = inhibition mostly above about 38%, no sharp cut-off; inactive = mostly below about 40%;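 also: 0% = agonist challenge alone and 100% = reference antagonist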
CHO parental Ca: counter-screen: ATP calcium response change in parental CHO cells. actives 0.63% (n = 330,000). AID 463079. parental CHO-K1, ATP-induced calcium, Fluo-8 fluorescence. inhibition, % at 5.6 µM;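 active = inhibition above that plate's mean sample inhibition plus 3 SD, cut at about 26% in these data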;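 also: 0% = ATP-challenged DMSO wells and 100% = DMSO wells without ATP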
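Test system: untransfected parental CHO cell line; also added: ATP stimulus; dosing: 5.6 µM, single dose; signal: calcium-sensitive Fluo-8 fluorescence; measure: percent inhibition of ATP-evoked calcium rise, normalized to controls; benchmarks: low control ATP plus DMSO, high control DMSO only; replication: one well per compound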
TAAR1 ag: agonists of human TAAR1 | AID 624467 | CHO RD-HGA16 TAAR1, Fluo-8 calcium fluorescence; vehicle wells 0%, saturating PEA agonist 100% | Q96RJ0 | actives 0.99% (n = 360,000) | activation, % at 3 µM;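 active = activation above the mean activation of all test compounds in the run plus 3 SD, cut at about 38% in these data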
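System: CHO-derived RD-HGA16 cells with stable Gα16 and human TAAR1. Times: 17-24 h plating, Fluo-8 75 min 37 °C, 30 min RT. Measured by: calcium-sensitive Fluo-8 signal, excitation 470-495, emission 515-575 nm. Read-out basis: % activation relative to PEA EC100 response. Control set: DMSO and PEA EC100. Repeats: no replicates (n 1).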
OX1R Ca confirm: confirmation of human orexin 1 receptor antagonists; actives 38% (n = 1,100); inhibition, % at 5 µM; shares compounds with OX1R antag-1; CHO/OX1R cells, orexin A calcium Fluo-8 fluorescence; in the data active = inhibition above about 29%;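 also: 0% = agonist challenge alone and 100% = reference antagonist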
CHO Ca counter: counter-screen: parental CHO calcium response change, triplicate; actives 9.3% (n = 1,100); inhibition, % at 5.6 µM; parental CHO-K1, ATP-induced calcium, Fluo-8 fluorescence; AID 492965; shares compounds with OX1R antag-1;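 active = inhibition above a per-plate limit, the mean inhibition of that plate's test compounds plus 3 SD, cut at about 25% in these data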;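 also: 0% = ATP challenge with DMSO and 100% = DMSO without ATP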
OX1R HTRF confirm: confirmation of human orexin 1 receptor antagonists, HTRF format. shares compounds with OX1R antag-2. OX1R-expressing cells, HTRF antagonist assay. inhibition, % at 6.6 µM. actives 49% (n = 1,800). AID 492964; in the data active = inhibition above about 55%;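 also: CHO cells expressing OX1R stimulated with orexin A at about EC80; 0% = agonist challenge alone and 100% = reference antagonist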
CHO-K1 HTRF cnt: counter-screen for OX1R antagonists: effect in parental CHO-K1 cells; actives 48% (n = 1,800); HTRF counterscreen; inhibition, % at 6.6 µM; shares compounds with OX1R antag-2; AID 493232; in the data active = inhibition above about 17%;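 also: 0% = agonist challenge with vehicle and 100% = vehicle alone without agonist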
* = called active by the depositor.

How did Cc1ccc(NC(=O)c2cc(N3C(=O)CCC3=O)ccc2N2CCOCC2)cc1 do in these assays?
TAAR1 antag: 3; OX1R antag-1: -12; GPR7 antag: 15; OX1R antag-2: 19; CHO parental Ca: -9; TAAR1 ag: 4

How did COC(=O)c1cccc(NC(=S)NCc2ccc(Cl)cc2)c1 do in these assays?
TAAR1 antag: 42; OX1R antag-1: 31; GPR7 antag: 5; OX1R antag-2: 9; CHO parental Ca: 11; TAAR1 ag: 30; OX1R Ca confirm: 27; CHO Ca counter: 5

Results for Cc1cccn2c(CNC3CCCc4ccccc43)c(C(=O)N3CCOCC3)nc12 (stereo not drawn) ?
TAAR1 antag: -10; OX1R antag-1: -22; GPR7 antag: -4; OX1R antag-2: 21; CHO parental Ca: -16; TAAR1 ag: 7

Results for O=C(COC(=O)c1cc(-c2cccs2)nc2ccccc12)NC1CCS(=O)(=O)C1 (stereo not drawn) ?
TAAR1 antag: 27; OX1R antag-1: 42*; GPR7 antag: -10; OX1R antag-2: 84*; CHO parental Ca: -6; TAAR1 ag: 18; OX1R Ca confirm: 33*; CHO Ca counter: 8; OX1R HTRF confirm: 84*; CHO-K1 HTRF cnt: 6

How did Cc1nnc(NC(=O)CSc2nc3ccccc3o2)s1 do in these assays?
TAAR1 antag: 2; OX1R antag-1: -15; GPR7 antag: 0; OX1R antag-2: -5; CHO parental Ca: 2; TAAR1 ag: 8

How did CC(C)(C)c1ccccc1OCC(=O)Nc1ccccc1C(=O)NCc1cccnc1 do in these assays?
TAAR1 antag: 58*; OX1R antag-1: 43*; GPR7 antag: -1; OX1R antag-2: 28; CHO parental Ca: 16; TAAR1 ag: 14; OX1R Ca confirm: 8; CHO Ca counter: -15

How did Cc1cccc2cc(C#N)c(NCCNS(=O)(=O)c3ccc4c(c3)OCCO4)nc12 do in these assays?
TAAR1 antag: 10; OX1R antag-1: 34; GPR7 antag: 1; OX1R antag-2: 73*; CHO parental Ca: -2; TAAR1 ag: 16; OX1R Ca confirm: 32*; CHO Ca counter: -5; OX1R HTRF confirm: 64*; CHO-K1 HTRF cnt: 5

How did CCOC(=O)CN1C(=O)S/C(=C/c2ccc(C)o2)C1=O do in these assays?
TAAR1 antag: 17; OX1R antag-1: -9; GPR7 antag: 9; OX1R antag-2: 11; CHO parental Ca: -3; TAAR1 ag: 3

How did CCOc1ccccc1C(=O)NCCNC(=O)c1ccccc1OCC do in these assays?
TAAR1 antag: 9; OX1R antag-1: 65*; OX1R antag-2: 80*; CHO parental Ca: -5; TAAR1 ag: 3; OX1R Ca confirm: 77*; CHO Ca counter: -14; OX1R HTRF confirm: 52; CHO-K1 HTRF cnt: 10

How did COc1ccc(-c2nc(NC3=NCCCCC3)sc2C)cc1 do in these assays?
TAAR1 antag: -4; OX1R antag-1: 55*; GPR7 antag: -7; OX1R antag-2: 14; CHO parental Ca: -19; TAAR1 ag: 6; OX1R Ca confirm: 20; CHO Ca counter: -3

How did CCOC(=O)c1c(C)[nH]c(C(=O)COC(=O)C2CC(=O)N(Cc3ccccc3)C2)c1C (stereo not drawn) do in these assays?
TAAR1 antag: 8; OX1R antag-1: -7; GPR7 antag: -1; OX1R antag-2: 5; CHO parental Ca: -8; TAAR1 ag: 9

Results for COc1ccc(NC(=O)c2cc([N+](=O)[O-])ccc2O)cc1 ?
TAAR1 antag: -3; OX1R antag-1: 33; GPR7 antag: -17; OX1R antag-2: 70*; CHO parental Ca: 15; TAAR1 ag: 8; OX1R Ca confirm: 14; CHO Ca counter: 0; OX1R HTRF confirm: 27; CHO-K1 HTRF cnt: 7

What do the screens show for `O=c1c2ccccc2nc(COc2ccccc2)n1/N=C/c1ccco1`?
TAAR1 antag: 38; OX1R antag-1: -35; GPR7 antag: 3; OX1R antag-2: 29; CHO parental Ca: -35; TAAR1 ag: 9

What do the screens show for `COc1ccc(Cn2c(C)nc3ccc([N+](=O)[O-])cc3c2=O)cc1`?
TAAR1 antag: 6; OX1R antag-1: -19; GPR7 antag: 21; OX1R antag-2: 6; CHO parental Ca: 6; TAAR1 ag: 2

Results for CCOc1ccccc1NC(=O)COC(=O)C(CC(C)C)N1C(=O)C2CC=CCC2C1=O (stereo not drawn) ?
TAAR1 antag: 22; OX1R antag-1: 32; GPR7 antag: 13; OX1R antag-2: 60*; CHO parental Ca: -18; TAAR1 ag: -2; OX1R Ca confirm: 18; CHO Ca counter: -8; OX1R HTRF confirm: 43; CHO-K1 HTRF cnt: 9

What do the screens show for `CCOc1ccccc1N1CCN(C2=C(NS(=O)(=O)c3cccs3)C(=O)c3ccccc3C2=O)CC1`?
TAAR1 antag: 23; OX1R antag-1: -42; GPR7 antag: -8; OX1R antag-2: 24; CHO parental Ca: -35; TAAR1 ag: 4

Results for C[C@H]1C(=O)N(C)CCN1C(=O)c1cccc(OC2CCN(CC(C)(C)C)CC2)c1 ?
TAAR1 antag: -3; OX1R antag-1: 4; GPR7 antag: -7; OX1R antag-2: 26; CHO parental Ca: 3; TAAR1 ag: 0

How did COc1cccc(CNc2nc(NC(C)C)nc3ccsc23)c1 do in these assays?
TAAR1 antag: -11; TAAR1 ag: 6

How did Cc1ccc2sc3ccc(NC(=O)c4ccccc4Cl)cc3c(=O)c2c1 do in these assays?
TAAR1 antag: 18; OX1R antag-1: 37; GPR7 antag: -3; OX1R antag-2: 71*; CHO parental Ca: -17; TAAR1 ag: 5; OX1R Ca confirm: 21; CHO Ca counter: 5; OX1R HTRF confirm: 72*; CHO-K1 HTRF cnt: 18*

What do the screens show for `Cc1ccc(CCNC(=O)CN(c2ccc(C)cc2)S(=O)(=O)c2c(C)noc2C)cc1`?
TAAR1 antag: -42; OX1R antag-1: 60*; GPR7 antag: 2; OX1R antag-2: 80*; CHO parental Ca: -45; TAAR1 ag: -3; OX1R Ca confirm: 30*; CHO Ca counter: -28; OX1R HTRF confirm: 80*; CHO-K1 HTRF cnt: 8
